Bioassay records: PubChem BioAssay, several laboratories
Most compounds without a hit are left out; they make up all but 8.9% or so of the library.
b-catenin transl: beta-catenin nuclear translocation modulation. HeLa beta-catenin nuclear translocation, immunofluorescence imaging. nuclear translocation activity, % at 5 µM. 0.3% of 190,000 active. AID 1665;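 active = nuclear translocation activity above 50% at 5 µM, with a well cell count of 50 or more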;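 also: per-cell ratio of nuclear to cytoplasmic median beta-catenin stain intensity; plate controls were DMSO negative control for no effect and GSK-3 inhibitor IX positive control for full effect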
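test system = HeLa cells, endogenous beta-catenin | dosing = single 5 µM dose plus 0.02–20 µM confirmation series | times = compound treatment 24 h, 37°C, 5% CO2 | technique = beta-catenin immunofluorescence imaging with DAPI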
MT stabilize HCS: stabilizes microtubules in HeLa cells. % tubulin-high responders, % at 10 µM. HeLa tubulin immunostaining HCS, 24 h; share of cells brighter than vehicle mean+2SD. 0.83% of 200,000 active. AID 2205;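 active = plate Z-score above 3 for both tubulin-high and condensed-nucleus cell shares, with cell loss under 80%, at 10 µM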;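 also: anti alpha tubulin signal scored within the nucleus-defined area of each cell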
Dynein cargo inh: dynein cargo transport inhibition; 3617.4 mouse cells, GR-EGFP nuclear translocation imaging; test concentration mostly 20 µM; stimulated with dexamethasone, 1 µM; hits give low values; 0.47% of 220,000 active; z-score, hits read low;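 active = plate z-score of nuclear minus cytoplasmic receptor signal below a set negative limit, without overly bright fluorescence or cell loss, cut at about -3.5 in these data, passing the limit was not always enough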;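 also: z-score of nuclear minus cytoplasmic ring GR-EGFP intensity difference per well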
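Also added – dexamethasone, 1.0 µM final · Buffer or medium – tet-free, stripped-serum medium · Schedule – induction 48 h, compound 1 h, agonist 30 min · Detection – formaldehyde fixation, Hoechst nuclear stain, 10x automated fluorescence imaging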
HSV replic up: increases HSV replication in cells; HSV replication augmentation in cells, fold increase; maximum fold increase; 0.005% of 220,000 active; in the data active = maximum fold increase above about 1.5; tested in PC3 cells
Lmaj promast: reduces viability of Leishmania major promastigotes | resazurin fluorescence viability | 9% of 200,000 active | inhibition, % at 10 µM; in the data active = inhibition above about 50%;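 also: promastigotes grown with compound for 44 hours at 28 °C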
L major 1uM: L. major promastigote growth inhibition, 1 uM repeat; inhibition, % at 1 µM; resazurin fluorescence, 48 h; 13% of 1,100 active; shares compounds with Lmaj promast;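 active = inhibition above about 50% in both repeat tests, limit read from the data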
An asterisk follows results filed as active; i = inactive; nt = no result given.

SMILES	b-catenin transl	MT stabilize HCS	Dynein cargo inh	HSV replic up	Lmaj promast	L major 1uM
CCOc1ccc(C(=O)NC(=S)Nc2cccc(NC(=O)c3ccco3)c2)cc1[N+](=O)[O-]	0	5	-0.15	i	21	nt
C=C(C)CNC(=O)CCc1nnc(Cc2cccc(C(F)(F)F)c2)o1	0	2	1.1	i	-4	nt
O=P(CCCCCCCCCP(=O)(c1ccccc1)c1ccccc1)(c1ccccc1)c1ccccc1	1	5	-0.53	i	93*	-5
Cc1ccc(Cl)cc1N1CCN(C(=O)Cc2c(C(=O)O)[nH]c3ccccc23)CC1	-4	2	0.46	i	-12	nt
Nc1cc(-c2ccc(Cl)cc2)nn1S(=O)(=O)c1ccccc1	nt	3	-0.014	i	-3	nt
CCCc1c(O)nc(SCC(=O)NCc2ccco2)[nH]c1=O	0	2	-0.49	i	0	nt
N=c1c2c(n(Cc3ccccc3)c3c1CCC3)CCC2	-4	2	0.13	i	100*	94*
COC(=O)c1ccc(C)c(NC(=O)CN(c2ccc3c(c2)OCO3)S(C)(=O)=O)c1	-6	3	0.026	i	7	nt
NNC(=O)c1nnn(-c2nonc2N)c1-c1cccs1	-4	2	0.25	i	10	nt
CC(C)CCn1c(O)c(N=Nc2ccccn2)c2ccccc21	1	2	0.5	i	69*	-7
COc1ccc(-c2nnc3sc(-c4ccco4)nn23)cc1OC	3	1	1.5	i	36	nt
NC(=S)Nc1cccc2cc3ccccc3cc12	0	3	-0.41	i	98*	-7
CC(C)c1cc(CN2CCN(Cc3ccc(F)c(F)c3)C(CCO)C2)[nH]n1 (stereo unspecified)	0	2	0.48	i	6	nt
Oc1cccc(C(O)CNCc2ccc(-c3ccccc3)cc2)c1 (stereo unspecified)	26	4	-0.15	i	91*	-10
O=C(COC(=O)C12CC3CC(CC(C3)C1)C2)Nc1ccc([N+](=O)[O-])cc1Cl	0	3	-0.38	i	-5	nt
O=C(COC(=O)c1cnccn1)c1ccc([N+](=O)[O-])cc1	-1	nt	-0.68	i	nt	nt
O=S(=O)(c1ccc(S(=O)(=O)N2CCCN(Cc3ccccc3)C2)cc1)N1CCCCCC1	0	2	-0.32	i	76*	20
Cc1ccc(-c2cn(-c3ccccc3)c3[n+]2CCCS3)cc1	-2	3	-0.47	i	100*	46
CC(C)CN(C(=O)c1ccc(=O)n(C)n1)c1nc2ccccc2s1	0	2	-0.58	i	57*	-17
S=c1[nH]nc(-c2ccncc2)n1/N=C/c1cn(-c2ccccc2)nc1-c1ccccc1	0	nt	0.88	i	nt	nt
Cc1ccc(CSc2nnc(NC(=O)Cn3cnc4ccccc4c3=O)s2)cc1	0	3	0.054	i	-4	nt
C=CC[n+]1c(-c2ccc(OC)c(OC)c2)csc1NNC(=O)Nc1ccccc1	1	2	0.84	i	100*	47
Cc1cc(C)n(CCNC(=O)CCc2nnc(CCc3ccccc3)o2)n1	0	3	0.19	i	-4	nt
Cc1ncsc1C(=O)N1N=C2/C(=C/c3ccc(N4CCOCC4)cc3)CCCC2C1c1ccc(N2CCOCC2)cc1 (stereo unspecified)	-1	3	0.16	i	32	nt
COc1ccc(S(=O)(=O)N(C)C)cc1NC(=O)[C@H](Cc1ccccc1)N1C(=O)c2ccccc2C1=O	1	4	0.34	i	-5	nt
SMILES	b-catenin transl	MT stabilize HCS	Dynein cargo inh	HSV replic up	Lmaj promast	L major 1uM
CC(=O)c1ccccc1NS(=O)(=O)c1c(C)nn(-c2ccccc2)c1C	nt	4	0.83	i	96*	43
CCOc1nc(NCc2ccco2)nc(Nc2ccccc2F)n1	nt	2	0.34	i	9	nt
CCOc1ccc(Br)cc1S(=O)(=O)Nc1ccccc1N1CCOCC1	nt	2	-0.32	i	100*	23
N#Cc1cc2sc3nnc(-c4ccncc4)n3c2cc1C#N	nt	9	-0.65	i	54*	17
CCCCN1/C(=C/c2ccc3ccccc3[n+]2CC)Sc2ccccc21	1	8	0.13	nt	100*	nt
c1ccc(Sc2cccc3ccccc23)c(CNC2=NCCN2)c1	1	2	0.41	i	99*	-11
CN(c1ccc(O)cc1)c1nc(-c2ccccc2)cs1	-2	2	-0.41	i	89*	-5
COC1=C(N)C(=O)c2nc(-c3nc(C(=O)O)c(C)c(-c4ccc(OC)c(OC)c4O)c3N)ccc2C1=O	nt	42	-2.8	i	65*	19
COc1ccc(CN2C(=O)c3ccccc3C2=O)cc1C(=O)Nc1ccc(C)cc1C	-2	5	-1.3	i	-6	nt
CCn1cc(Cl)c(C(=O)N2N=C3/C(=C/c4cccs4)CCCC3C2c2cccs2)n1 (stereo unspecified)	1	2	1.1	i	18	nt
Cc1ccc(/C=C(\C#N)c2nn(-c3ccccc3)c(N)c2C#N)cc1	0	3	-0.53	i	65*	-6
C[n+]1ccn(CC(=O)c2ccc(Br)cc2)c1	nt	2	-0.93	i	2	nt
CCOc1ccccc1CNCc1ccc(F)cc1	-2	4	0.32	i	54*	-8
CCN(C(=O)c1ccc(C(C)(C)C)cc1)c1nnc(Cn2nnc3ccccc32)s1	-2	8	1.5	i	54*	36
O=C(O)c1cc(-c2ccc(Cl)s2)[nH]n1	0	nt	0.25	i	nt	nt
CCOC(=O)CCc1c(C)c(C#N)c2nc3ccccc3n2c1-n1ccnc1C	0	4	0.12	i	0	nt
CC(=O)CSc1nnc2c3ccccc3nc(C(C)(C)C)n12	0	2	-0.4	i	37	nt
O=C(COc1ccccc1)N(Cc1ccco1)c1ccc(O)cc1	-3	4	0.42	i	-6	nt
Cc1cc(C)nc(/N=c2/ssnc2Cl)c1	-5	4	-1.6	i	99*	94*
CC/C(=N\O)c1c(O)c2c(n(-c3ccccc3)c1=O)CCCC2	1	7	-0.11	i	-7	nt
CC(=O)NC1=NN(C(C)=O)C(C)(c2ccc3ccccc3c2)S1 (stereo unspecified)	nt	4	-0.72	i	60*	0
CCn1c(=O)c(C(=O)NCc2ccc(OC)c(OC)c2)c(O)c2ccccc21	-2	6	0.16	i	84*	-14
COc1ccc(Cl)cc1NC(=O)COC(=O)CCNC(C)=O	-4	2	-0.36	i	-7	nt
C/C(=N\NC(=O)c1c[nH]c2ccccc12)c1ccc(C)o1	nt	4	0.51	i	54*	0
N/N=C(\c1ccccc1)C12CN3CN(CN(C3)C1)C2	-1	2	0.54	i	52*	-14
CCCNC(=O)c1cccc(Cn2cc(Br)c([N+](=O)[O-])n2)c1	nt	4	0.57	i	15	nt
Cc1ccc(NCC(=O)N/N=C\C(Br)=C\c2ccccc2)cc1	nt	1	0.36	i	68*	2
CCNC(=O)OCCC12CC3CC(CC(C3)C1)C2	0	2	-0.44	i	86*	-11
